Laboratory results as given in ChEMBL document CHEMBL4699419, “Antileishmanial assessment of isoxazole derivatives against L. donovani” (RSC Med Chem, 2020).
Calls of active or inactive are those of the source. No cut-off for these calls is given here.

Columns and labels:
Leishmania donovani [1] = test: Antileishmanial activity against late log phase promastigote stage of Leishmania donovani MHOM/IN/80/Dd8 harboring luciferase reporter gene incubated for 72 hrs by Steady-Glo luminescence assay; assay type: functional, organism-based; settings: Leishmania donovani, MHOM/IN/80/Dd8, 72 h; read-out: IC50
Outline: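 Luciferase-transfected promastigotes kept at 25 ± 1 °C in medium 199 + 10% heat-inactivated FCS + G418 (20 μg ml–1). Late-log cells (5 × 10^5 per well) grown 72 h with graded compound concentrations from DMSO, DMSO dilution controls. Aliquot mixed 1:1 with Steady-Glo, luminescence (RLU) read; % inhibition vs control. IC50 by Probit regression, three independent experiments.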

[2] = Selectivity index, ratio of CC50 for mouse J774.A1 cells to IC50 for amastigote form of Leishmania donovani MHOM/IN/80/Dd8; assay type: toxicity; settings: read-out: Ratio CC50/IC50
Outline: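 Macrophages infected at a 1:10 ratio with stationary promastigotes, then treated 72 h at 37 °C; luminescence read with Steady-Glo. IC50 values from probit analysis.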

Leishmania donovani [3] = test: Antileishmanial activity against Leishmania donovani MHOM/IN/80/Dd8 promastigotes harboring luciferase reporter gene infected in mouse J774 cells assessed as inhibition of amastigote growth incubated for 72 hrs by Steady-Glo luminescence assay; assay type: functional, organism-based; settings: Leishmania donovani, MHOM/IN/80/Dd8, J774, 72 h; read-out: IC50
Outline: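 J774A.1 mouse macrophages (2 × 10^5 per well, RPMI-1640 + 10% FCS, 37 °C CO2) infected after 24 h with stationary-phase luciferase-transgenic promastigotes at 1:10 macrophage:parasite; compounds in complete medium for 72 h at 37 °C. Medium swapped for PBS, Steady-Glo added, luminescence read; % inhibition vs untreated control RLU. IC50 by Probit log dose/response regression, three independent experiments.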

Leishmania donovani [4] = test: (§1) Antileishmanial activity against Leishmania donovani amastigotes infected in golden hamster assessed as reduction in parasite burden in spleen at 50 mg/kg, ip initiated after 2 days of pre-treatment biopsy administered for 5 days and measured on day 7 by giemsa staining based assay relative to control; assay type: functional; settings: 168 h, time 7 day
Outline: (§2)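 Male inbred golden hamsters, 40–45 g, infected with L. donovani. Animals with +1 infection on pre-treatment spleen biopsy randomized, five per group. Intraperitoneal dosing in a vehicle of 10% Tween-80/ethanol (70:30) in ddH2O, 10% final, began 2 days after biopsy and ran 5 consecutive days; vehicle-only controls. Giemsa-stained spleen biopsies taken on day 7 or 28; percentage inhibition computed from initial, treated and untreated-control amastigote counts.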

Leishmania donovani [5] = test: as §1, with “28” for “7”; assay type: functional; settings: for inhibition in vivo at 50 mg/kg: 672 h, time 28 day; outline: as §2
[6] = Cytotoxicity against mouse J774A1 cells assessed as reduction in cell viability incubated for 48 hrs by MTT assay; assay type: cell-based, J774.A1
Outline: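 J774A.1 macrophages, 0.2 × 10^6 per well, incubated overnight at 37 °C in 5% CO2, then exposed to compounds in DMSO for 48 h, with DMSO dilutions as controls. Viability read by MTT formazan at 600 nm. CC50 = 50% viability reduction versus medium-only cells, from probit regression; three independent experiments.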

SMILES | IC50 (Leishmania donovani [1]) [µM] | selectivity ratio [2] | IC50 (Leishmania donovani [3]) [µM] | inhibition in vivo at 50 mg/kg (Leishmania donovani [4]) [%] | inhibition (Leishmania donovani [5]; time 28.0 day) | CC50 at 48 h [6] [µM] | inhibition in vivo at 50 mg/kg (Leishmania donovani [5]) [%]
COC(=O)c1c([N+](=O)[O-])noc1-c1ccccc1F | 2.87 | 2.19 | 16.1 | 36 | inactive | – | –
COC(=O)c1c(NCCCNc2ccnc3cc(Cl)ccc23)noc1-c1ccc(Cl)cc1Cl | 3.82 | 9.67 | 3.21 | 62 | – | 31.1 | 9.23
COC(=O)c1c(NCc2ccc(OC)cc2OC)noc1-c1ccc(Cl)cc1Cl | 8.34 | 6 | 5.48 | 50.9 | – | 32.1 | 38
COC(=O)c1c(NCCCCNc2ccnc3cc(Cl)ccc23)noc1-c1cc2c(cc1[N+](=O)[O-])OCO2 | 4.5 | 7.97 | 8.49 | 20 | – | 67.7 | 4.38
O=C(NCCN1CCOCC1)c1c([N+](=O)[O-])noc1-c1ccc([N+](=O)[O-])cc1 | 2.83 | 3.49 | 21.9 | – | – | 76.5 | –
O=C(NCc1cccc(Cl)c1Cl)c1c([N+](=O)[O-])noc1-c1ccc(Cl)cc1 | 2.9 | 3.76 | 19.6 | – | – | 73.7 | –
CCCNC(=O)c1c([N+](=O)[O-])noc1-c1ccc([N+](=O)[O-])cc1 | 3.07 | 3.57 | 21.3 | – | – | 76.2 | –
COC(=O)c1c(NCCCN2CCOCC2)noc1-c1cc2c(cc1[N+](=O)[O-])OCO2 | 27.8 | 3.82 | 17 | – | – | 65 | –
COc1ccc(CNC(=O)c2c([N+](=O)[O-])noc2-c2ccc(Cl)cc2Cl)cc1 | 3.42 | 39.6 | 2.03 | – | – | 80.5 | –
COC(=O)c1c([N+](=O)[O-])noc1-c1cccc(-c2ncoc2C)c1 | 0.86 | 2.5 | 7.1 | – | – | 18.4 | –
COC(=O)c1c(NCCNc2ccnc3cc(Cl)ccc23)noc1-c1cc2c(cc1[N+](=O)[O-])OCO2 | 2.04 | 2.48 | 1.49 | – | – | 3.7 | –
COC(=O)c1c(NCc2ccc(Cl)cc2)noc1-c1ccc([N+](=O)[O-])cc1 | 3.79 | 9.93 | 7.88 | – | – | 78.3 | –
COC(=O)c1c(NCCCNc2ccnc3cc(Cl)ccc23)noc1-c1ccc([N+](=O)[O-])cc1 | 3.37 | 33.9 | 3.14 | – | – | 106 | –
COC(=O)c1c(NCCNc2cc(C(F)(F)F)nc3c(C(F)(F)F)cccc23)noc1-c1ccc([N+](=O)[O-])cc1 | 10.1 | 4.03 | 18.1 | – | – | 73 | –
COC(=O)c1c([N+](=O)[O-])noc1-c1ccccc1Br | 0.34 | 1.08 | 32.2 | – | – | 34.8 | –
COc1ccc(CNC(=O)c2c([N+](=O)[O-])noc2-c2ccc(Cl)cc2)cc1 | 2.67 | 9.5 | 9.41 | – | – | 89.5 | –
COC(=O)c1c(NCCCCNc2ccnc3cc(Cl)ccc23)noc1-c1ccc([N+](=O)[O-])cc1 | 2.85 | 73.8 | 1.84 | – | – | 136 | –
COc1ccc(CNC(=O)c2c([N+](=O)[O-])noc2-c2ccc([N+](=O)[O-])cc2)cc1 | 3.52 | 33.8 | 2.06 | – | – | 69.6 | –
CCN(CC)CCNc1noc(-c2ccc([N+](=O)[O-])cc2)c1C(=O)OC | 26 | 8.49 | 8.15 | – | – | 69.2 | –

SMILES | IC50 (Leishmania donovani [1]) [µM] | selectivity ratio [2] | IC50 (Leishmania donovani [3]) [µM] | inhibition in vivo at 50 mg/kg (Leishmania donovani [4]) [%] | inhibition (Leishmania donovani [5]; time 28.0 day) | CC50 at 48 h [6] [µM] | inhibition in vivo at 50 mg/kg (Leishmania donovani [5]) [%]
COC(=O)c1c(NCCNc2ccnc3cc(Cl)ccc23)noc1-c1ccccc1F | 1.73 | 2.32 | 1.47 | – | – | 3.42 | –
COC(=O)c1c(NCc2ccc(OC)cc2)noc1-c1ccc(Cl)cc1Cl | 3.09 | 1.5 | 23.9 | – | – | 34.6 | –
O=C(NCc1ccc(F)cc1)c1c([N+](=O)[O-])noc1-c1ccc(Cl)cc1Cl | 2.46 | 1.7 | 50.6 | – | – | 86.4 | –
O=C(NCc1cccc(Cl)c1Cl)c1c([N+](=O)[O-])noc1-c1ccc(Cl)cc1Cl | 3.49 | 58 | 1.41 | – | – | 81.8 | –
O=C(NCc1ccc(F)cc1)c1c([N+](=O)[O-])noc1-c1ccc(Cl)cc1 | 1.16 | 4.72 | 19.4 | – | – | 91.9 | –
COC(=O)c1c(NCCNc2cc(C(F)(F)F)nc3c(C(F)(F)F)cccc23)noc1-c1ccccc1F | 43.2 | 4.52 | 17.8 | – | – | 80.4 | –
COC(=O)c1c(NCc2ccc(OC)c(OC)c2)noc1-c1ccc(Cl)cc1Cl | 4.49 | 3 | 2.37 | – | – | 7.58 | –
COC(=O)c1c([N+](=O)[O-])noc1-c1cccc(-c2cnco2)c1 | 0.77 | 3.6 | 4.8 | – | – | 19.7 | –
COC(=O)c1c(NCCCCNc2ccnc3cc(Cl)ccc23)noc1-c1ccccc1F | 10.6 | 3.56 | 19.9 | – | – | 70.9 | –
COC(=O)c1c(NCCCNc2ccnc3cc(Cl)ccc23)noc1-c1cc2c(cc1[N+](=O)[O-])OCO2 | 7.75 | 4.55 | 16.1 | – | – | 73.6 | –
COC(=O)c1c(NCCCN2CCOCC2)noc1-c1ccc([N+](=O)[O-])cc1 | 33.8 | 15.8 | 4.53 | – | – | 71.8 | –
O=C(Nc1ccccc1)c1c([N+](=O)[O-])noc1-c1ccc(Cl)cc1Cl | 2.68 | 11.3 | 5.97 | – | – | 67.3 | –
COC(=O)c1c(NCCNc2cc(C(F)(F)F)nc3c(C(F)(F)F)cccc23)noc1-c1ccc(Cl)cc1Cl | 48.2 | 4.86 | 20.3 | – | – | 99 | –
O=C(c1c([N+](=O)[O-])noc1-c1ccc([N+](=O)[O-])cc1)N1CCOCC1 | 2.71 | 4.22 | 15.6 | – | – | 66 | –
COC(=O)c1c([N+](=O)[O-])noc1-c1ccccc1Cl | 2.72 | 4.82 | 16.6 | – | – | 80 | –
O=C(Nc1ccccc1)c1c([N+](=O)[O-])noc1-c1ccc(Cl)cc1 | 2.81 | 25.1 | 3.56 | – | – | 89.3 | –
O=C(NCc1cccc(Br)c1)c1c([N+](=O)[O-])noc1-c1ccc(Cl)cc1Cl | 3.05 | 9.19 | 7.74 | – | – | 71.2 | –
COC(=O)c1c(NCc2ccccc2)noc1-c1ccc(Cl)cc1Cl | 35.4 | 32.8 | 1.65 | – | – | 54.1 | –
COC(=O)c1c(NCCCN2CCOCC2)noc1-c1ccc(Cl)cc1Cl | 2.58 | 3.44 | 21.2 | – | – | 73 | –
